For one test, the system named is Plasmodium falciparum. The test is described as follows: Antimalarial activity against chloroquine/mefloquine-resistant Plasmodium falciparum Dd2 measured after 72 hrs by SYBR green1 dye based fluorescence assay. In kind it is functional, organism-based. Summed up: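 Whole-parasite growth inhibition, 72 h treatment, SYBR Green I fluorescence read-out, IC50 derived. Both fractions and isolated compounds were tested on the chloroquine/mefloquine-resistant Dd2 strain. Artemisinin served as positive control.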

The next test deals with A2780. The test is described as follows: Cytotoxicity against human A2780 cells after 2 days by Alamar blue assay. To be noted: A2780, 48 h. In kind it is cell-based.
Setting [1] is: Plasmodium falciparum, Dd2, 72 h.

Data on 10 molecules can be found in ChEMBL document CHEMBL4138134, “Antiplasmodial Chromanes and Chromenes from the Monotypic Plant Species Koeberlinia spinosa” (J Nat Prod, 2018).

Molecules are shown by their SMILES.

`C/C(=C/CC/C(C)=C/C(=O)C[C@]1(C)CCc2cc(O)cc(C)c2O1)CO`: the values for the IC50 in the test with Plasmodium falciparum (setting [1]) and in the test on A2780 were 24 µM and more than 10 µM, respectively.
Taken in the same sequence, the figures for `COc1cc(C)c2c(c1)CC[C@@](C)(CC(=O)/C=C(\C)CC/C=C(\C)CO)O2` were 24 µM and more than 10 µM.
`C/C(=C/C(=O)C[C@]1(C)CCc2cc(O)cc(C)c2O1)CC/C=C(\C)CO` displayed an IC50 with A2780 of more than 10 µM.
In the case of `C/C(=C\CC/C(C)=C/C(=O)C[C@]1(C)C=Cc2cc(O)cc(C)c2O1)CO`, the IC50 is more than 112 µM with Plasmodium falciparum (setting [1]) and more than 10 µM in the test with A2780.
With `C/C(=C\CC/C(C)=C/C(=O)C[C@]1(C)CCc2cc(O)cc(C)c2O1)CO`, the IC50 is more than 112 µM in the test on Plasmodium falciparum (setting [1]) and more than 10 µM with A2780.
Consider `C/C(=C/CC/C(C)=C\C(=O)C[C@]1(C)CCc2cc(O)cc(C)c2O1)CO`, for which the IC50 in the test on A2780 was more than 10 µM.
Still for that read-out and setting: the result for `C/C(=C\CC/C(C)=C/CC[C@]1(C)C=Cc2cc(O)cc(C)c2O1)CO` reads more than 10 µM.
As to `CC1=CCCC(C)(CC(=O)C[C@]2(C)CCc3cc(O)cc(C)c3O2)OC1` (single isomer, unassigned; diastereomer 1), the IC50 with Plasmodium falciparum was 109 µM; in the test on A2780, more than 10 µM.
In the test on Plasmodium falciparum, `CC1=CCCC(C)(CC(=O)C[C@]2(C)CCc3cc(O)cc(C)c3O2)OC1` (single isomer, unassigned; diastereomer 2) showed an IC50 of 23 µM.
`C[C@@H]1CC[C@H]2[C@@H](C)C(=O)O[C@@H]3O[C@@]4(C)CC[C@@H]1[C@]32OO4` [ARTEMISININ] came in with an IC50 with Plasmodium falciparum (setting [1]) of 0.009 µM.

As a reminder, the IC50 is the concentration that gives 50% inhibition. A high value points to lower potency.
